Assay results published in ChEMBL document CHEMBL1212904, “Discovery of pyrrole-indoline-2-ones as Aurora kinase inhibitors with a different inhibition profile” (J Med Chem, 2010).
Calls of active or inactive are those of the source. No cut-off for these calls is given here.

Key:
[1] = target: 3-phosphoinositide-dependent protein kinase 1 (Homo sapiens) (UniProt O15530); test: Inhibition of PDK1 at 1 uM by radiometric method
[2] = target: Mitogen-activated protein kinase 14 (Homo sapiens) (UniProt Q16539); test: Inhibition of MAPK14 at 1 uM by radiometric method
[3] = target: T1, Mast/stem cell growth factor receptor Kit (Homo sapiens, UniProt P10721); test: Inhibition of c-Kit at 1 uM by radiometric method
T1 sequence (P10721 whole entry): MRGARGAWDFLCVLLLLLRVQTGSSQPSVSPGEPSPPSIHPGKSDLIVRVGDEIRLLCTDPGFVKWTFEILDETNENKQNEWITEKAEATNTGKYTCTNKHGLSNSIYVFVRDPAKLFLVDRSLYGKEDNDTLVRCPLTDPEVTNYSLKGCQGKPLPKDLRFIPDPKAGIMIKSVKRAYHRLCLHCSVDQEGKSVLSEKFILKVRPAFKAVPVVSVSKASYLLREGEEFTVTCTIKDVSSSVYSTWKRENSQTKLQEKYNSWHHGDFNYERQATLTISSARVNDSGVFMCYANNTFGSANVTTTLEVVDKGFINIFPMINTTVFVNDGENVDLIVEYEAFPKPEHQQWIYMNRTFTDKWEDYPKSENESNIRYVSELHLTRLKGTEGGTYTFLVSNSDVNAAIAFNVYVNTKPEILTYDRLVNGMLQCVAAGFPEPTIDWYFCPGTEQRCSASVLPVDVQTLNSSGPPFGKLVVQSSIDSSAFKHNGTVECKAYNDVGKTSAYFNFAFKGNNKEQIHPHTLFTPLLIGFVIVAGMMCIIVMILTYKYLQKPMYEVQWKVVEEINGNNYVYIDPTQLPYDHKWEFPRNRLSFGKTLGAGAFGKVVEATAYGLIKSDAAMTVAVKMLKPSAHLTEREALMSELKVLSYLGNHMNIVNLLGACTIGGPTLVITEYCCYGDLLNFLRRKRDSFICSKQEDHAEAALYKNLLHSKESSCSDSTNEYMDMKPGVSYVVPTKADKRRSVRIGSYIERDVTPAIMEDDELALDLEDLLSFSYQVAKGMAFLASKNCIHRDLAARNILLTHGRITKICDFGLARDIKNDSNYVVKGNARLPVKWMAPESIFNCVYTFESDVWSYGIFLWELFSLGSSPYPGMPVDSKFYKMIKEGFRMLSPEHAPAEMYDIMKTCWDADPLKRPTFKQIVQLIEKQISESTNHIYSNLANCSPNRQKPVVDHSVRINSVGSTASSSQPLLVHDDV

[4] = target: Cyclin-dependent kinase 1 (Homo sapiens) (UniProt P06493); test: Inhibition of CDC2 at 1 uM by radiometric method
[5] = target: ALK tyrosine kinase receptor (Homo sapiens) (UniProt Q9UM73); test: Inhibition of ALK at 1 uM by radiometric method
[6] = target: Proto-oncogene tyrosine-protein kinase receptor Ret (Homo sapiens) (UniProt P07949); test: Inhibition of RET at 1 uM by KINOMEscan binding assay
[7] = target: Vascular endothelial growth factor receptor 2 (Homo sapiens, UniProt P35968); test: Inhibition of VEGFR2 at 1 uM by radiometric method
[8] = target: PI3-kinase p110-alpha/p85-alpha (Homo sapiens) (UniProt P27986+P42336); test: Inhibition of PI3K (p110alpha/p85-alpha) at 1 uM by radiometric method; type: protein-complex assay
[9] = target: Phosphorylase b kinase gamma catalytic chain, skeletal muscle/heart isoform (Homo sapiens) (UniProt Q16816); test: Inhibition of PHKG1 at 1 uM by KINOMEscan binding assay
[10] = target: T1, Mast/stem cell growth factor receptor Kit; test: Inhibition of c-Kit by radiometric method
[11] = system: Epidermal growth factor receptor (Homo sapiens), P00533 [T790M]; test: Inhibition of EGFR T790M mutant at 1 uM by radiometric method; type: protein assay
[12] = Inhibition of CHK2 at 1 uM by radiometric method
[13] = target: Cyclin-dependent kinase 2/cyclin A (Homo sapiens) (UniProt P24941+P20248+P78396); test: Inhibition of CDK2/cyclinA at 1 uM by radiometric method; type: protein-complex assay
[14] = target: T2, Platelet-derived growth factor receptor beta (Homo sapiens, UniProt P09619); test: Inhibition of PDGFRbeta at 1 uM by radiometric method
T2 sequence (P09619 whole entry): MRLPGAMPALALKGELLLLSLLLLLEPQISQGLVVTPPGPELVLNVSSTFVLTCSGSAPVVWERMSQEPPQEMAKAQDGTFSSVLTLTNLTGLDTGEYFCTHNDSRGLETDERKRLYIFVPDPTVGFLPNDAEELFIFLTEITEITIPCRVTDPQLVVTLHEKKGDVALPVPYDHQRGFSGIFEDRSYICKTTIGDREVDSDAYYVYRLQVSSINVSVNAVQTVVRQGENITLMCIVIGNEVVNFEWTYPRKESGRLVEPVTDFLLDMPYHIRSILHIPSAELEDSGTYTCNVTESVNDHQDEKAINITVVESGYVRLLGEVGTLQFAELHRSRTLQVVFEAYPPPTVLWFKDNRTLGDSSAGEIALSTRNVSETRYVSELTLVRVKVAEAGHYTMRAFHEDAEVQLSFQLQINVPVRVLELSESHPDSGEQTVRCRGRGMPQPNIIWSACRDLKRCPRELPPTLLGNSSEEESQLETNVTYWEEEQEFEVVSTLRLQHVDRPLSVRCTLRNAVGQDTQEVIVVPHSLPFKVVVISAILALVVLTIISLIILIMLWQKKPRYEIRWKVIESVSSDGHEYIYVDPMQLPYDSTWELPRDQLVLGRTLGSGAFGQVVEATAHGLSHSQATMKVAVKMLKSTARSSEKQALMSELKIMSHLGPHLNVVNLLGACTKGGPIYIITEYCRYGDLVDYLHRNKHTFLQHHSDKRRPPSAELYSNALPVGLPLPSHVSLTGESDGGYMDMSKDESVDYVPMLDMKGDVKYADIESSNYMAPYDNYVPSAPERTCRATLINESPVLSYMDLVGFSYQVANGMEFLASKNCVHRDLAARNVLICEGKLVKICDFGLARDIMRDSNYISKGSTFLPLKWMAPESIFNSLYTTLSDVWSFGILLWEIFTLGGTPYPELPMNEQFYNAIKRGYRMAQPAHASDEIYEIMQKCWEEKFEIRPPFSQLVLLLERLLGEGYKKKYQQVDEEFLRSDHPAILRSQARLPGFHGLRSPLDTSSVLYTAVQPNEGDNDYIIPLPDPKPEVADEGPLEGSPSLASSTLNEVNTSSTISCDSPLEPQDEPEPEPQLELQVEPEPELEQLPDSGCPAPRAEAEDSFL

[15] = target: Tyrosine-protein kinase Lck (Homo sapiens) (UniProt P06239); test: Inhibition of LCK at 1 uM by KINOMEscan binding assay
[16] = target: Macrophage colony-stimulating factor 1 receptor (Homo sapiens, UniProt P07333); details: 1 uM
Chain of Macrophage colony-stimulating factor 1 receptor (P07333 whole entry): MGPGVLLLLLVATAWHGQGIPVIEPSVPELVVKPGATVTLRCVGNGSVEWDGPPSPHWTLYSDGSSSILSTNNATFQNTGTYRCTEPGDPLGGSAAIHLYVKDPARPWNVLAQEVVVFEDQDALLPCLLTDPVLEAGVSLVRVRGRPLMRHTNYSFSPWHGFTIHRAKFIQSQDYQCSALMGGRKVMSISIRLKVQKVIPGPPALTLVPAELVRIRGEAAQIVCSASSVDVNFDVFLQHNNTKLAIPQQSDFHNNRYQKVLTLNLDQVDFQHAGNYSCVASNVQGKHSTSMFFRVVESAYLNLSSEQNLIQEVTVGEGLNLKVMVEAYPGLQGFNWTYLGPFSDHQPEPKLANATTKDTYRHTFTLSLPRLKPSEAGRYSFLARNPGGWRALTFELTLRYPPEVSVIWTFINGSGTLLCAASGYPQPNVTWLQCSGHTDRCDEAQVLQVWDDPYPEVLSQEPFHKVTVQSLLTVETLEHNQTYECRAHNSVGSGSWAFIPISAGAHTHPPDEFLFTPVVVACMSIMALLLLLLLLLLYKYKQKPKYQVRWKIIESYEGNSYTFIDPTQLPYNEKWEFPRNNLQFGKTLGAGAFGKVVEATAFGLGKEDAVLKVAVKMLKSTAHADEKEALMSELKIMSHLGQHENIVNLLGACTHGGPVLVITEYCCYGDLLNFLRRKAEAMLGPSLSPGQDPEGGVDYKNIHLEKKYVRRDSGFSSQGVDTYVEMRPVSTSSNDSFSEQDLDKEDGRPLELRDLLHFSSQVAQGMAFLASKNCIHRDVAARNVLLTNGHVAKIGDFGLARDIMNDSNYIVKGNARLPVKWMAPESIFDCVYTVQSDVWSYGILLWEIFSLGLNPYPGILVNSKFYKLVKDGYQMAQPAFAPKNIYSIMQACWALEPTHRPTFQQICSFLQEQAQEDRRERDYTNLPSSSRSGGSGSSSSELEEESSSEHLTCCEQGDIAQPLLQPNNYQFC

[17] = target: Rhodopsin kinase GRK7 (Homo sapiens) (UniProt Q8WTQ7); test: Inhibition of GRK7 at 1 uM by KINOMEscan binding assay
Chain of Rhodopsin kinase GRK7 (Homo sapiens) (Q8WTQ7 whole entry): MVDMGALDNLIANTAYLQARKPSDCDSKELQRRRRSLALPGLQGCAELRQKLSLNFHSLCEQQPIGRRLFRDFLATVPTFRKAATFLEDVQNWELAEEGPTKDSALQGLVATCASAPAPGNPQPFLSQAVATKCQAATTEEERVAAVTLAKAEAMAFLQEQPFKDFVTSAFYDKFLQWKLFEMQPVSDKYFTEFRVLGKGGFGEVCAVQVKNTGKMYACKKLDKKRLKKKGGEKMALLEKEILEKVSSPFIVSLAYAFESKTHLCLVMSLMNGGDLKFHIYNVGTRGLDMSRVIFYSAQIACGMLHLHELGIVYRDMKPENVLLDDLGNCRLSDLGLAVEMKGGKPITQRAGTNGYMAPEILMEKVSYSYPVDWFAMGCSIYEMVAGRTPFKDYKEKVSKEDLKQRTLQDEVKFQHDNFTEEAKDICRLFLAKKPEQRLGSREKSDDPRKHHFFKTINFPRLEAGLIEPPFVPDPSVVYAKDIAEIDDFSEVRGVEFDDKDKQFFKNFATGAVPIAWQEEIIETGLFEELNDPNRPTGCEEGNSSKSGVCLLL

[18] = system: Serine/threonine-protein kinase B-raf (Homo sapiens), P15056 [V600E]; test: Inhibition of b-Raf V600E mutant at 1 uM by radiometric method
[19] = target: T3, Aurora kinase A (Homo sapiens) (UniProt O14965); test: Inhibition of aurora A in human HCT116 cells assessed as reduction of phosphorylated histone H3 at ser10 level measured at 10 uM after 3 hrs by Western blot analysis; type: cell-based; details: HCT-116
T3 sequence (whole entry): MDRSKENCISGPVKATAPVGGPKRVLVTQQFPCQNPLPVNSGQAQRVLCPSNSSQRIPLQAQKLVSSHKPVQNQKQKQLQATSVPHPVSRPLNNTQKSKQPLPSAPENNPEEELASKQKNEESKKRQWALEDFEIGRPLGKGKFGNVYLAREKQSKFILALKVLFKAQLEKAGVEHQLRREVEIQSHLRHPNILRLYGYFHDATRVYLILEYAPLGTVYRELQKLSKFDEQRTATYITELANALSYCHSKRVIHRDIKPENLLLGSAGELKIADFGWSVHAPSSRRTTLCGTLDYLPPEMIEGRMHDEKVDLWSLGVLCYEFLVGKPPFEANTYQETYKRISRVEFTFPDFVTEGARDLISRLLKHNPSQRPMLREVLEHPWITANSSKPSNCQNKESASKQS
In short: (§1)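 HCT-116 cells were synchronized at G2/M with 200 ng/mL nocodazole for 17 h, then given inhibitor for a further 3.0 h. Cells were PBS-washed, boiled in 2× SDS sample buffer, and run on SDS-PAGE with immunoblotting. Rabbit antibodies detected pT288 Aurora A, total Aurora A, pS10 histone H3 and total H3; β-actin served as loading control.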

[20] = target: Hepatocyte growth factor receptor (Homo sapiens) (UniProt P08581); test: Inhibition of c-Met at 1 uM by radiometric method
[21] = target: Insulin-like growth factor 1 receptor (Homo sapiens) (UniProt P08069); test: Inhibition of IGF1R at 1 uM by radiometric method
[22] = target: Muscle, skeletal receptor tyrosine-protein kinase (Homo sapiens) (UniProt O15146); test: Inhibition of MUSK at 1 uM by KINOMEscan binding assay
[23] = target: Tyrosine-protein kinase Mer (Homo sapiens) (UniProt Q12866); test: Inhibition of MERTK at 1 uM by KINOMEscan binding assay
[24] = target: Phosphatidylinositol 5-phosphate 4-kinase type-2 gamma (Homo sapiens) (UniProt Q8TBX8); test: Inhibition of PIP5K2C at 1 uM by KINOMEscan binding assay
Chain of Phosphatidylinositol 5-phosphate 4-kinase type-2 gamma (Homo sapiens) (Q8TBX8 whole entry): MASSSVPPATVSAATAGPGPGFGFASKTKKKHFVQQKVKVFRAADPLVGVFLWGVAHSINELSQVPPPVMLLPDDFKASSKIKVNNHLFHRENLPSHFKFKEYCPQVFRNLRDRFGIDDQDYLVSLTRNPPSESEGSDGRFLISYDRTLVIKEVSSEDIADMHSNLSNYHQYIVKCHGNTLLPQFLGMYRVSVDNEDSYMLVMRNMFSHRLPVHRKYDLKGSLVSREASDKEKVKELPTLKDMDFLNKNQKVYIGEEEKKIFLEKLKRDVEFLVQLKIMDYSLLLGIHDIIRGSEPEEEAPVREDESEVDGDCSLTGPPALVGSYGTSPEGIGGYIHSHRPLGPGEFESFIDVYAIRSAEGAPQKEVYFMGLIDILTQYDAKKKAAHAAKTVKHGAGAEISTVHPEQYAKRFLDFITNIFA

HT-29 = test: Antiproliferative activity against human HT-29 cells after 72 hrs by cell titer 96 assay; type: functional, cell-based; details: HT-29, 72 h
[25] = target: Serine/threonine-protein kinase B-raf (Homo sapiens) (UniProt P15056); test: Inhibition of b-Raf at 1 uM by radiometric method
[26] = target: T3, Aurora kinase A (Homo sapiens); test: Inhibition of aurora A in human HCT116 cells assessed as reduction of phosphorylated aurora A at Thr288 level measured at 1.25 to 40 uM after 3 hrs by Western blot analysis; type: cell-based; details: HCT-116
In short: as §1

[27] = target: Glycogen synthase kinase-3 beta (Homo sapiens) (UniProt P49841); test: Inhibition of GSK3B at 1 uM by radiometric method
HCT-116 = test: Antiproliferative activity against human HCT116 cells after 72 hrs by cell titer 96 assay; type: functional, cell-based; details: HCT-116, 72 h
[28] = target: Serine/threonine-protein kinase Chk1 (Homo sapiens) (UniProt O14757); test: Inhibition of CHK1 at 1 uM by radiometric method
[29] = target: Epithelial discoidin domain-containing receptor 1 (Homo sapiens) (UniProt Q08345); test: Inhibition of DDR1 at 1 uM by KINOMEscan binding assay
[30] = target: T2, Platelet-derived growth factor receptor beta; test: Inhibition of PDGFRbeta by radiometric method
[31] = target: Receptor-type tyrosine-protein kinase FLT3 (Homo sapiens) (UniProt P36888); test: Inhibition of FLT3 at 1 uM by radiometric method
Chain of Receptor-type tyrosine-protein kinase FLT3 (Homo sapiens) (P36888 whole entry): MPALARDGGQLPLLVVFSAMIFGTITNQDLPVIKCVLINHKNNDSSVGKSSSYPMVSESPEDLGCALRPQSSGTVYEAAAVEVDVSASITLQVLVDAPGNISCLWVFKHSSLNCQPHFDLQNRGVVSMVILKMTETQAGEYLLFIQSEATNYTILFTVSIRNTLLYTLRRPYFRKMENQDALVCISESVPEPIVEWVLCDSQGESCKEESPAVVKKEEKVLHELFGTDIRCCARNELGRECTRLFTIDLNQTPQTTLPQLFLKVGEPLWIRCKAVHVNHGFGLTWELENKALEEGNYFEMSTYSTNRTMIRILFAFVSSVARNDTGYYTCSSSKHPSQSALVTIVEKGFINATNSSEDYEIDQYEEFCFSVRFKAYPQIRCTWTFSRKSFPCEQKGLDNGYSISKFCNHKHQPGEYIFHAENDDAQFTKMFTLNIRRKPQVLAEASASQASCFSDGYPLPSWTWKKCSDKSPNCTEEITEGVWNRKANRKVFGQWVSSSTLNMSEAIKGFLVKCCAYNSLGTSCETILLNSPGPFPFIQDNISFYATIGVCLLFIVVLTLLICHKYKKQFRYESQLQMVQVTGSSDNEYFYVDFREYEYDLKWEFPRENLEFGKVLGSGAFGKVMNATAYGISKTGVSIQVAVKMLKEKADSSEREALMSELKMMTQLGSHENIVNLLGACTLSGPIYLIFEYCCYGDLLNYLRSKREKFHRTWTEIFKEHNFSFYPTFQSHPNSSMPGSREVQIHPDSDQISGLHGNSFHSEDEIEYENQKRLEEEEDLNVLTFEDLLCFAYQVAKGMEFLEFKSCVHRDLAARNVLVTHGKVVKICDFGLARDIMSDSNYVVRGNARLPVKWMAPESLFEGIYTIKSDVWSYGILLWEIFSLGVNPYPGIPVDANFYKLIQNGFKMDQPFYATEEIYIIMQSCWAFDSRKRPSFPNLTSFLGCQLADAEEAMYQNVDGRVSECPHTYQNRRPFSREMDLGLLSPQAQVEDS

Row | inhibition [1] [%] | inhibition [2] [%] | inhibition [3] [%] | inhibition [4] [%] | inhibition [5] [%] | residual activity [6] [%] | inhibition [7] [%] | inhibition [8] [%] | residual activity [9] [%] | IC50 [10] [µM] | inhibition [11] [%] | inhibition [12] [%] | inhibition [13] [%] | inhibition [14] [%] | residual activity [15] [%] | inhibition [16] [%] | residual activity [17] [%] | inhibition [18] [%] | inhibition [19] | inhibition [20] [%] | SMILES | also measured
1 | 11 | 11 | 65 | 12 | 85 | < 10 | 51 | 5 | < 10 | < 1 | 8 | 56 | 46 | 70 | < 10 | 56 | < 10 | -4 | Active | 32 | CN(C)CCCc1c(/C=C2\C(=O)Nc3ccc(NS(=O)(=O)c4ccccc4)cc32)[nH]c2c1C(=O)CCC2 | inhibition [21]: 6%; residual activity [22]: < 10%; residual activity [23]: < 10%; residual activity [24]: < 10%; IC50 (HT-29): 2.97 µM; inhibition [25]: 2%; inhibition [26]: inactive; inhibition [27]: 24%; IC50 (HCT-116): 3.69 µM; inhibition [28]: 58%; residual activity [29]: < 10%; IC50 [30]: < 1 µM; inhibition [31]: 95%
2 | 24 | 4 | 41 | 33 | 80 | < 10 | 74 | 11 | < 10 | > 1 | 14 | 17 | 71 | 47 | < 10 | 34 | < 10 | 3 | Active | 32 | CCOC(=O)CCc1c(/C=C2\C(=O)Nc3ccc(NS(=O)(=O)c4ccccc4)cc32)[nH]c2c1C(=O)CCC2 | inhibition [21]: 24%; residual activity [22]: < 10%; residual activity [23]: < 10%; residual activity [24]: < 10%; IC50 (HT-29): 3.23 µM; inhibition [25]: -1%; inhibition [26]: Active; inhibition [27]: 47%; IC50 (HCT-116): 3.74 µM; inhibition [28]: 10%; residual activity [29]: < 10%; IC50 [30]: > 1 µM; inhibition [31]: 97%
